Screening data as filed in PubChem BioAssay.
Autophagy mod: alters autophagy in cells; MEF GFP-LC3 puncta imaging; test concentration mostly 10 µM; 190,000 tested, 0.98% active; calls only at 10 µM (by protocol);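 active = percentage of spot-positive cells more than 3 SD above its plate mean, without a fluorescence outlier flag or 80% toxicity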
CHOP inh: inhibitors of CHOP induction in ER stress response; CHO-K1 CHOP-promoter luciferase, tunicamycin-induced, 15-18 h; 220,000 tested, 3.8% active; AID 2732; inhibition, % at 10 µM;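 active = compounds that reduced the stress-induced luciferase reporter signal by more than about 70% of percent inhibition, limit read from the data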
MT stabilize HCS: microtubule stabilizers in HeLa cells; HeLa tubulin immunostaining HCS, 24 h; share of cells brighter than vehicle mean+2SD; % tubulin-high responders, % at 10 µM; 200,000 tested, 0.83% active;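 active = plate Z-score above 3 for both tubulin-high and condensed-nucleus cell shares, with cell loss under 80%, at 10 µM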;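 note: anti alpha tubulin signal scored within the nucleus-defined area of each cell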
Dynein cargo inh: dynein cargo transport inhibition; 3617.4 mouse cells, GR-EGFP nuclear translocation imaging; test concentration mostly 20 µM; stimulated with dexamethasone, 1 µM; active compounds read low; z-score, hits read low; 220,000 tested, 0.47% active;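 active = plate z-score of nuclear minus cytoplasmic receptor signal below a set negative limit, without overly bright fluorescence or cell loss, cut at about -3.5 in these data, passing the limit was not always enough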;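 note: z-score of nuclear minus cytoplasmic ring GR-EGFP intensity difference per well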
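medium = tetracycline-free induction medium containing charcoal-stripped FBS | also added = 1.0 µM final dexamethasone stimulus | schedule = 48 h induction, 1 h compound, 30 min dex at 37 °C | technique = fixed, Hoechst-stained cells imaged at 10x for EGFP | measure = GR-EGFP nuclear translocation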
L major viab: inhibitors of Leishmania major promastigote growth | Leishmania major promastigotes, resazurin fluorescence viability | inhibition, % at 10 µM | 200,000 tested, 9% active | AID 1063; in the data active = inhibition above about 50%;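 note: promastigotes grown with compound for 44 hours at 28 °C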
bCat nuc transl: modulators of beta-catenin nuclear translocation; nuclear translocation activity, % at 5 µM; 190,000 tested, 0.3% active; HeLa beta-catenin nuclear translocation, immunofluorescence imaging;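 active = nuclear translocation activity above 50% at 5 µM, with a well cell count of 50 or more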;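 note: per-cell ratio of nuclear to cytoplasmic median beta-catenin stain intensity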
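Signal – beta-catenin immunofluorescence imaging with DAPI · Test system – human HeLa cell line · Dosing – 5 µM primary single dose, 0.1% DMSO, 0.02–20 µM confirmation series · Measure – % activation, nuclear-to-cytoplasmic median beta-catenin signal ratio per cell · Incubation – 24 h compound exposure at 37°C, 5% CO2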
Of the large screens only hits and unclear results are named; the others gave an inactive call. The list is not random: actives were taken first. Their share in the collection is about 12%.

Cc1ccnc(NC(=S)NC(=O)c2cccs2)c1	none
CCCCC1(C)NC(=S)N2N1C(=S)NC2(C)CCCC (centres undefined)	none (no result: Autophagy mod, MT stabilize HCS, L major viab)
O=C(COc1ccc(Cl)cc1)NCCCn1ccnc1	none
[NH-]c1ncnc2c1N=C[N+]2=CC=CCO	none (no result: Autophagy mod, MT stabilize HCS, L major viab)
NC(=O)Cn1nnc(-c2ccc(CN3CCCCC3)cc2)n1	none
COc1ccc(CCNC(=O)Cn2c([N+](=O)[O-])cnc2C)cc1OC	none
CC(/C=C/c1cccc([N+](=O)[O-])c1)=N/NC(=O)c1cccnc1	L major viab 95.8
Cc1nc2nc3c(cn2n1)C(=O)CC(C)(C)C3	none
Cc1ccc(C(=O)CSc2nnc3c4ccccc4nc(C(C)(C)C)n23)cc1	CHOP inh 70.1, MT stabilize HCS 25.7
COc1cc2c(cc1NS(=O)(=O)N1CCCC1)oc1ccccc12	L major viab 100
CC(C)(C)c1nnc(NC(=O)Cc2ccc(Br)cc2)s1	none (no result: bCat nuc transl)
Cc1ccc(S(=O)(=O)N2CCCCC2)cc1NC(=O)COC(=O)c1ccc2c(c1)OCO2	none
Cc1cc(N)ccc1NC(=O)c1ccccc1	none
C=C(C)CNC(=S)N=Nc1c(O)[nH]c2ccc([N+](=O)[O-])cc12	L major viab 78.3
CCN(C1CCCCC1)S(=O)(=O)c1ccc(OC)c(C)c1	none
C=CCC(=O)OCC(=O)Nc1ccc(Cl)cn1	none (no result: bCat nuc transl)
COc1ccc(N2CCN(C(CNC(=O)C(=O)NCC3CCCO3)c3ccco3)CC2)cc1 (centres undefined)	none
CCOC(=O)Cc1nnc(NC(=O)CSc2ncc(-c3ccccc3)nn2)s1	none
Cc1c(-c2cccc(NC(=O)c3ccco3)c2)nc2ncccn12	L major viab 100.0
O=[N+]([O-])c1cc(-c2nc(-c3ccncc3)no2)cc([N+](=O)[O-])c1	L major viab 94
CC(OC(=O)c1ccncc1)C(=O)Nc1ccc([N+](=O)[O-])cc1Cl (centres undefined)	none
CCCc1c(-c2ccc(O)cc2)nn(-c2ccc(O)cc2)c1-c1ccc(O)cc1	none (no result: Autophagy mod, MT stabilize HCS, L major viab)
O=C(O)c1ccc2c(c1)C(=O)N(c1cccc(S(=O)(=O)Nc3cccc(C(F)(F)F)c3)c1)C2=O	none
COc1ccccc1-c1nnn(C/C(N)=N/O)n1	L major viab 72 (no result: bCat nuc transl)
CC(=O)Nc1ccccc1C(=O)N1CC2(C)CC1CC(C)(C)C2 (centres undefined)	none
COc1ccc(C(=O)/C(C#N)=N/Nc2ccc([N+](=O)[O-])cc2)cc1	L major viab 56
CCOc1ccccc1/C=C/C(=O)c1ccc(Cl)cc1	L major viab 77.8
COc1ccccc1NC(=O)c1ccc(S(=O)(=O)N2CCOCC2)cc1	none
Nn1c(SCc2cccc(Br)c2)nnc1-c1ccncc1	none (no result: Autophagy mod, MT stabilize HCS, L major viab)
OC(CSc1ccc(F)cc1)CN1CCN(c2ccccc2)CC1 (centres undefined)	L major viab 68
COc1ccc(Br)cc1C(=O)Nc1ccc(C(=O)NCC(C)C)cc1	none
COc1ccc(C(C(=O)OC(C)CN(C)C)c2ccccc2)cc1 (centres undefined)	none
C=CCN1C2CCCC1CC(NC(=O)Nc1cc(C)cc(C)c1)C2 (centres undefined)	none
CC(C)c1ccc(CNc2ccc(N3CCOCC3)cc2)cc1	L major viab 81.1
O=C1CC2(CCCC2)CC(=O)N1CCCCN1CCN(c2ncccn2)CC1	L major viab 59.5
COc1cc(CNCc2cccnc2)ccc1OCC(=O)NC1CCCCC1	L major viab 86
O=C(O)c1cnn(-c2nc(-c3ccc(F)cc3)cs2)c1C(F)(F)F	none
Cc1ccc(NC(=O)Cc2c[nH]c3ccccc23)cc1S(=O)(=O)N1CCCCCC1	L major viab 92.0
COC(=O)N/N=C/c1cn(CCCOc2ccccc2)c2ccccc12	L major viab 54
COC(=O)Cn1c(=NC(=O)C2COc3ccccc3O2)sc2cc(S(N)(=O)=O)ccc21 (centres undefined)	none
O=C1C2C3c4ccccc4C(c4ccccc43)C2C(=O)N1/N=C/c1cccc(O)c1 (centres undefined)	L major viab 97
CC(C)C(NC(=O)C12CC3CC(CC(C3)C1)C2)C(=O)N/N=C/C1=C(N2CCOCC2)C(=C\c2ccc([N+](=O)[O-])cc2)/CC1 (centres undefined)	Autophagy mod active, L major viab 97
CCOc1ccc2nc(SCC(=O)N3c4ccccc4Sc4ccccc43)c(C#N)cc2c1	L major viab 62
O=C(N/N=C\c1ccc2c(c1)OCO2)c1ccc(Cn2cc(Br)c([N+](=O)[O-])n2)o1	L major viab 83
O=C(CSc1ncn[nH]1)OCN1C(=O)c2ccccc2C1=O	none
Cc1cc(C)c(C#N)c(N2CCN(CCOc3ccc(Cl)cc3)CC2)n1	CHOP inh 75
COc1ccc(N2CCN(C(=O)CN(C3CCCCC3)S(C)(=O)=O)CC2)cc1	none (no result: MT stabilize HCS)
COc1cc(NC(=O)Cn2nnc(-c3ccccc3N)n2)cc(OC)c1	L major viab 55
COc1ccc(C2=NOC(Cn3c(Cc4ccc(Cl)cc4)nc4c3c(=O)n(C)c(=O)n4C)C2)cc1 (centres undefined)	L major viab 64
N=C1S/C(=C\c2ccc(-c3cccc(Cl)c3)o2)C(=O)N1c1nccs1	Autophagy mod active, L major viab 99
N/C(Cc1ccc([N+](=O)[O-])cc1)=N\OC(=O)c1ccc(Br)cc1	none
O=C(O)CC1COc2ccccc2N1C(=O)c1ccccc1Cl (centres undefined)	none
CCCCN(CCCC)CCNC(=O)CSCc1ccc(C)cc1	L major viab 83.0
Cc1cc(C)c2[nH]c(=O)c(C(c3nnnn3Cc3ccc4c(c3)OCO4)N3CCC(C)CC3)cc2c1 (centres undefined)	L major viab 76
CCOc1ccc(CCNC(=O)CSCc2ccc(C)cc2)cc1OCC	none
Cc1cccn2c(=O)c(/C=C(\C#N)C(N)=O)c(N3CCN(Cc4ccc5c(c4)OCO5)CC3)nc12	L major viab 65
COc1ccc(OC)c(/C(O)=C/C(=O)C(=O)Nc2cc(C)ccc2OC)c1	L major viab 93 (no result: bCat nuc transl)
O=C(/C=C/c1ccccc1Cl)Nn1cnc2ccccc2c1=O	L major viab 79
COc1cccc(NC(=O)Cn2c(=O)oc3cc(S(=O)(=O)N4CCCC4)ccc32)c1	none (no result: Autophagy mod, MT stabilize HCS, L major viab)
CCOc1ccc(N(CC(=O)N/N=C/c2cc([N+](=O)[O-])ccc2Cl)S(C)(=O)=O)cc1	none
CN(CC(=O)Nc1nccs1)S(=O)(=O)c1ccc(F)cc1	none
